Hits are enriched below; roughly 5.1% of the tested compounds scored in any of these assays.
NF-kB expr up: activators of NF-kB expression in neurons, primary screen, cell-based, HTS | fold change at 12.5 µM | hit rate 1.6% among 190,000 | human neuronal cells, NF-kB reporter expression; stronger effect = higher value; in the data active means fold change above about 3.3
STAT3 inh: IL-6 driven STAT3 reporter inhibitors, primary screen, U3A cells, luciferase, luminescence, MLSCN library. inhibition, % at 5.5 µM. hit rate 0.89% among 190,000. IL-6 STAT3-luciferase reporter; host cell line lacks STAT1;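 active means inhibition above the mean inhibition across all screened compounds plus 3 SD, cut at about 44% in these data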;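 further: 0% = DMSO only wells and 100% = 100 µM nifuroxazide control wells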
STAT3 act: IL-6 driven STAT3 reporter potentiators, primary screen, U3A cells, luciferase, luminescence, MLSCN library; IL-6 STAT3-luciferase reporter; 100% = signal with IL-6 EC80 alone; activation (% of control), % at 5.6 µM; hit rate 0.91% among 190,000;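 active means activation above the screen-wide mean of compound activation plus 3 SD, cut at about 130% in these data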;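 further: 0% = background luminescence of wells with medium and substrate only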
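Test system: STAT3-luciferase reporter U3A cells; Detection: reporter luminescence signal; Times: 1 h compound pre-exposure, 6 h IL-6 stimulation, 37 °C; Benchmarks: IL-6-only high control; Also added: IL-6 stimulus at 33 ng/mL final.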
STAT1 activator: STAT1 signaling activators, primary screen, cell-based, HTS, luciferase reporter | NIH 3T3 STAT1-luciferase reporter, IFN-gamma, luminescence; 100% = IFN-gamma alone, no compound | activation (% of control), % at 5.5 µM | hit rate 2.6% among 200,000 | AID 932, 2007;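 active means activation above the screen-wide mean activation plus 3 SD, cut at about 130% in these data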;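 further: raw ratio to IFN-gamma control signal so 100% means no change and 0% no light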
STAT1 blocker: STAT1 signaling inhibitors, primary screen, cell-based, HTS, luciferase reporter | NIH 3T3 STAT1-luciferase reporter, IFN-gamma, luminescence | hit rate 0.35% among 200,000 | inhibition, % at 5.5 µM;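 active means inhibition above a set limit, the mean inhibition across all tested compounds plus 3 SD, cut at about 34% in these data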;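 further: 0% = IFN-gamma with DMSO and 100% = IFN-gamma with 300 µM nifuroxazide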
APP 5'UTR act: activators of APP 5'UTR luciferase reporter, primary screen, SH-SY5Y cells; SH-SY5Y APP 5'UTR luciferase reporter, luminescence; zero percent = DMSO vehicle wells; activation, % at 2 µM; hit rate 1% among 190,000; AID 1276, 2008;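 active means activation above a set limit, based on mean plus 3 SD of controls, cut at about 140% in these data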
The depositor's hits bear a star.

Screening CCN1C(=O)C(C)S/C1=N\S(=O)(=O)c1ccc(Cl)s1 (configuration not stated) returned NF-kB expr up 1.1, STAT3 inh 3, STAT3 act 101, STAT1 activator 107, STAT1 blocker -7 and APP 5'UTR act 4.
O=S(=O)(Nc1nc2c(s1)CCCC2)c1ccc(F)cc1 was read as NF-kB expr up 0.63, STAT3 inh 3, STAT3 act 102, STAT1 activator 106, STAT1 blocker -6 and APP 5'UTR act -6.
`O=C(CNC(=O)c1cccs1)c1ccc([N+](=O)[O-])cc1` gave NF-kB expr up 0.9, STAT3 inh -3, STAT3 act 102, STAT1 activator 136*, STAT1 blocker -41 and APP 5'UTR act 47.
`CCNC(=O)c1c(NC(=O)c2cc(-c3cc(C)ccc3O)n[nH]2)sc2c1CCCC2` gave NF-kB expr up 0.88, STAT3 inh 14, STAT3 act 91, STAT1 activator 100, STAT1 blocker 0 and APP 5'UTR act -5.
Screening COc1ccc(C2C=C(C34CC5CC(CC(C5)C3)C4)NC(=S)N2)cc1 (configuration not stated) returned NF-kB expr up 1.1, STAT3 inh -8, STAT3 act 106, STAT1 activator 104, STAT1 blocker -5 and APP 5'UTR act 14.
CN(C)c1ccc(C(=S)NC2CCCCC2)cc1 was read as NF-kB expr up 3.4*, STAT3 inh -11, STAT3 act 114, STAT1 activator 132*, STAT1 blocker -36 and APP 5'UTR act 83.
Screening CCOC(=O)N1CCN(C(=O)c2ccc3c(c2)sc2nc(-c4ccccc4)cn23)CC1 returned NF-kB expr up 0.44, STAT3 inh 10, STAT3 act 94, STAT1 activator 145*, STAT1 blocker -49 and APP 5'UTR act 82.
Cc1cc(NC(=O)c2ccccc2[N+](=O)[O-])ccc1Br was read as NF-kB expr up 2.2, STAT3 inh 10, STAT3 act 94, STAT1 activator 138*, STAT1 blocker -44 and APP 5'UTR act 47.
`CC(C)(C)c1csc(NC(=O)c2cccs2)n1` gave NF-kB expr up 2.5, STAT3 inh 2, STAT3 act 101, STAT1 activator 130*, STAT1 blocker -33 and APP 5'UTR act 122.
For Cc1occc1C(=O)Nc1ccccc1NC(=O)c1ccoc1C the results were STAT3 inh 2, STAT3 act 102, STAT1 activator 92, STAT1 blocker 9 and APP 5'UTR act 5.
CN(C)c1ccc(N2CN=C3SCC(=O)N3C2)cc1 was read as NF-kB expr up 0.58, STAT3 inh -31, STAT3 act 128, STAT1 activator 160*, STAT1 blocker -67 and APP 5'UTR act 136*.
CCNc1nc(NCC)nc(C(=O)NN)n1 was read as NF-kB expr up 0.96, STAT3 inh -4, STAT3 act 105, STAT1 activator 91, STAT1 blocker 7 and APP 5'UTR act 10.
CCOc1cc(CNCC(C)C)c(Cl)cc1OCC(=O)Nc1ccccc1 was read as STAT3 inh -3, STAT3 act 109, STAT1 activator 95, STAT1 blocker 6 and APP 5'UTR act -1.
Cc1cccnc1NCc1ccc(O)c2ncccc12 was read as NF-kB expr up 8.6*, STAT3 inh 6, STAT3 act 99, STAT1 activator 96, STAT1 blocker 5 and APP 5'UTR act -6.
For CC(C)CCOc1cccc(OCC(=O)O)c1 the results were NF-kB expr up 1.1, STAT3 inh 0, STAT3 act 101, STAT1 activator 105, STAT1 blocker -6 and APP 5'UTR act -9.
For CCN(CC)C(=O)c1c(NC(=O)c2ccccc2)sc(C)c1C the results were NF-kB expr up 0.98, STAT3 inh 1, STAT3 act 99, STAT1 activator 97, STAT1 blocker 4 and APP 5'UTR act -5.
For [O-]/C(=C(\C(=S)Nc1cccc2ccccc12)[n+]1ccccc1)c1ccc2c(c1)OCCO2 the results were NF-kB expr up 0.57, STAT3 inh -31, STAT3 act 134*, STAT1 activator 96, STAT1 blocker 4 and APP 5'UTR act 0.

Compound activity: PubChem, several laboratories
